Source: PubChem
CHO parental Ca = counter-screen for OX1R antagonists: effect in parental CHO cells; 330,000 tested, 0.63% active; parental CHO-K1, ATP-induced calcium, Fluo-8 fluorescence; inhibition, % at 5.6 µM; AID 463079;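 active means inhibition above that plate's mean sample inhibition plus 3 SD, cut at about 26% in these data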;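 further: 0% = ATP-challenged DMSO wells and 100% = DMSO wells without ATP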
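Test system: untransfected parental CHO cell line; also added: ATP stimulus; dosing: 5.6 µM, single dose; signal: calcium-sensitive Fluo-8 fluorescence; measure: percent inhibition of ATP-evoked calcium rise, normalized to controls; benchmarks: low control ATP plus DMSO, high control DMSO only; replication: one well per compound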
OX1R antag-1 = OX1R (human) antagonism; OX1R-expressing cells, FRET antagonist read-out; 330,000 tested, 1.8% active; inhibition, % at 6.6 µM; O43613; in the data active means inhibition mostly above about 38%, no sharp cut-off; inactive means mostly below about 40%;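 further: 0% = agonist challenge alone and 100% = reference antagonist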
GPR7 antagonist = blocks human GPR7 receptor signaling. P48145. GPR7-expressing cells, fluorescence antagonist assay. inhibition, % at 4.4 µM. 290,000 tested, 1.1% active; in the data active means inhibition above about 16%, passing the limit was not always enough;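 further: cells stimulated with the agonist NPW; 0% = agonist with vehicle and 100% = vehicle without agonist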
Target sequence (P48145 whole entry, looked up): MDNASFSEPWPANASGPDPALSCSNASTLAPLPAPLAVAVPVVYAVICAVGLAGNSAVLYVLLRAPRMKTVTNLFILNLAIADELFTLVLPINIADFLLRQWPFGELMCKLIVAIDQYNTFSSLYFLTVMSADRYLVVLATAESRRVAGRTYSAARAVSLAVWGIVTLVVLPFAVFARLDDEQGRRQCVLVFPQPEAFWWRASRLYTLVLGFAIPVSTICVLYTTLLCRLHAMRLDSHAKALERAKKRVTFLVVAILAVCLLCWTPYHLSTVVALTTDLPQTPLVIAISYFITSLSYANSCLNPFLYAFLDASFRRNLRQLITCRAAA
OX1R antag-2 = blocks the human orexin 1 receptor; O43613; CHO/OX1R cells, Fluo-8 calcium fluorescence, orexin A; inhibition, % at 5 µM; 330,000 tested, 0.43% active; AID 434989;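 active means inhibition above its plate's threshold, mean inhibition of all tested compounds on the plate plus 3 SD, cut at about 37% in these data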;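 further: 0% = orexin A challenge wells and 100% = SB-334867-A antagonist wells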
TRPML3 agonist = activates the human TRPML3 channel | activation, % at 3 µM | Q8TDD5 | 220,000 tested, 0.29% active | HEK293 TRPML3-YFP, Fluo-8 calcium fluorescence; 100% = the carbachol control signal;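 active means activation above its plate's cutoff, the mean activation of the plate's test wells plus 3 SD, cut at about 12% in these data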;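 further: 0% = DMSO only wells and 100% = carbachol wells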
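system = HEK293 cells stably carrying human TRPML3-YFP | doses = one concentration, 3 µM nominal, 0.3% DMSO | timing = dye loading 1 h 37 °C then 30 min ambient, 125 s read | detection = Fluo-8 calcium dye fluorescence, ex 470-495, em 515-575 nm | benchmarks = high control carbachol 87 µM, low control DMSO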
TRPN1 ag = agonists of zebrafish TRPN1 channel | AID 1424 | HEK293 zebrafish TRPN1-YFP, Fluo-8 calcium fluorescence; 100% = response to 87 µM carbachol | activation, % at 3 µM | 220,000 tested, 0.18% active;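 active means activation above its plate's cutoff, the mean activation of test wells on that plate plus 3 SD, cut at about 19% in these data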;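 further: 0% = DMSO alone and 100% = 87 µM carbachol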
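Assay system: Zebrafish TRPN1-YFP in HEK293 cells | Incubation: Dye loading 1 h at 37 °C, then 30 min room temperature | Measured by: Kinetic Fluo-8 fluorescence, ex 470-495, em 515-575 nm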
The depositor's hits bear a star; x = not tested or not shown. Rows were chosen to be rich in hits. Some 3.2% of all compounds tested hit in one or more screens of this group.

SMILES	CHO parental Ca	OX1R antag-1	GPR7 antagonist	OX1R antag-2	TRPML3 agonist	TRPN1 ag
CCOC(=O)c1ccccc1NC(=O)Cn1c(-c2nonc2N)nc2ccccc21	-6	13	21*	4	0	-1
O=C(O)c1ccc(-n2nncc2-c2ccco2)cc1	-8	-4	-16	-23	x	x
COc1ccc(S(=O)(=O)N2CCN(c3c(C)cccc3C)CC2)cc1OC	45*	14	-12	-34	0	-1
Cc1ccc(S(=O)(=O)Oc2ccc(/C=N/NC(=O)c3nn(C)cc3[N+](=O)[O-])cc2)cc1	-14	17	15	0	0	1
Oc1ccccc1-c1cc(-c2ccc3c(c2)OCCO3)n[nH]1	-3	59*	-7	18	2	3
CC(=O)N1c2ccc(S(=O)(=O)N3CCC(C(=O)Nc4cccc(C(F)(F)F)c4)CC3)cc2CC1C (centres undefined)	55*	11	21	23	x	x
O=C(NC(=S)Nc1ccccn1)c1ccc([N+](=O)[O-])cc1	-7	27	-3	2	1	0
CCn1c(COC(=O)CNC(=O)c2cc(OC)c(OC)c(OC)c2)nc2cc(S(=O)(=O)N(C)C)ccc21	13	3	x	0	x	x
O=c1cc(-c2c(F)c(F)c(F)c(F)c2F)oc2c(F)c(F)c(F)c(F)c12	68*	45*	6	43*	1	0
CC(NC(=O)c1ccc(N(C)C)c([N+](=O)[O-])c1)c1ccc(-n2ccnc2)cc1 (centres undefined)	-18	29	-4	-16	x	x
COc1cccc([C@@H]2CC=C(C(=O)O)[C@H](c3cccc(Cl)c3)N2S(=O)(=O)c2ccc(C)cc2)c1	-17	69*	x	9	x	x
COc1cccc(-n2nc(C#N)c(Cl)cc2=O)c1	x	x	41*	x	1	-1
CCOCCCNC(=O)CCC(=O)NNc1nc2ccccc2c2nc(-c3ccccc3)nn12	-16	53*	-4	26	0	1
O=C(COC(=O)c1cc(=O)[nH]c2ccccc12)c1ccccc1	-14	27	-5	-5	-1	-2
CSc1ccc(Cl)c(C(=O)N(C)CC(=O)Nc2ccc(N3CCOCC3)cc2)c1	-10	12	x	-33	x	x
O=C(COc1ccc([N+](=O)[O-])cc1)Nc1ccc2c(c1)CCC2	-9	9	x	10	x	x
Cc1ccc(CC(=O)Nc2ncc([N+](=O)[O-])s2)cc1	10	40*	5	-10	8	13
CN(C1=C(NC(=O)c2ccccc2)C(=O)c2ccccc2C1=O)C1CCS(=O)(=O)C1 (centres undefined)	-10	85*	-4	-19	1	2
Cc1ccc(O)c(CCc2ccc(O)cc2)n1	-4	13	2	-2	0	1
Cc1ccc(OCC(=O)N2N=C(C(F)(F)F)CC2(O)C(C)(C)C)cc1C (centres undefined)	80*	29	4	30	0	-1
CCOc1ccccc1NC(=O)C1CCCCN1S(=O)(=O)c1ccccc1 (centres undefined)	-25	53*	x	33	x	x
COc1cccc(-c2csc(NC(=O)Nc3ccccc3)n2)c1	32*	74*	4	45*	x	x
COc1cc(S(=O)(=O)NCc2ccc(F)cc2)ccc1-n1cnnn1	-12	5	-10	-13	x	x
FC(F)(F)c1cc(CCN2CCNC[C@@H]2CC2CCCCC2)cc(C(F)(F)F)c1	51*	-6	x	12	x	x
N=c1n(CCN2CCCCC2)c2ccccc2n1CC(O)c1ccc(Cl)c(Cl)c1 (centres undefined)	-24	9	36*	-21	1	0
SMILES	CHO parental Ca	OX1R antag-1	GPR7 antagonist	OX1R antag-2	TRPML3 agonist	TRPN1 ag
CC(C)Cn1c(N)c(C(=O)CSc2nc3ccccc3c(=O)n2CCCN2CCOCC2)c(=O)n(C)c1=O	-16	20	-8	-49	1	0
O=C(CSc1nc2ccccc2c(=O)n1-c1ccccc1)N1CCc2ccccc2C1	-28	55*	-5	-9	1	-1
CCOc1ccc2nc(N(CCN(CC)CC)C(=O)c3cccc([N+](=O)[O-])c3)sc2c1	-2	20	-14	-1	0	-1
CC(=O)NCc1ccc(-c2nc3ccccc3s2)cc1	-21	16	5	-14	0	1
Cc1ccc2c(c1)nnn2C1CCN(S(=O)(=O)c2ccc3ccccc3c2)CC1	-19	3	2	-10	1	-1
O=c1[nH]cc(NCCNc2ncc(C(F)(F)F)cc2Cl)c(=O)[nH]1	-8	11	-25	-8	1	0
CCN1CCCC1CNC(=O)c1cc2c(C)nc3ccccc3c2o1 (centres undefined)	-10	9	-5	-12	1	2
CSc1cccc(NC(=O)C(=O)NCc2ccccc2)c1	28*	11	-13	-9	-1	-3
COc1ccc(CCNC(=O)c2ccc3c(c2)N(Cc2ccccc2)CCS3)cc1OC	-4	57*	6	-12	x	x
Cn1c(=O)c2c(nc(Br)n2Cc2ccccc2Cl)n(C)c1=O	3	27	19*	-3	1	2
CNC(=O)c1cc(C(=O)c2c(Cl)cccc2Cl)c[nH]1	-8	21	-1	-19	1	1
N#C/C(=C\c1ccc(-c2nc3ccccc3s2)o1)C(N)=O	-19	52*	7	26	0	0
CCOC(=O)C1=C(C)NC(=S)NC1c1ccsc1 (centres undefined)	-3	0	-15	-22	0	0
CC(NC(=O)C1CCN(C(=O)Nc2ccccc2)CC1)c1ccccc1Cl (centres undefined)	-3	5	x	-3	x	x
CCc1ccc(NC(=O)C2CCN(S(=O)(=O)c3ccc4c(c3)NC(=O)C(C)S4)CC2)cc1 (centres undefined)	57*	13	22	19	x	x
O=C(NNc1ccc([N+](=O)[O-])cc1[N+](=O)[O-])c1ccco1	-7	86*	-11	-20	x	x
O=C1/C(=C/c2cccc(Br)c2)SC(=S)N1CCC(=O)N(CCO)c1ccccc1	39*	0	-16	-19	x	x
O=C1c2ccc(-c3ccc4c(c3)C(=O)N(CCCO)C4=O)cc2C(=O)N1CCCO	-2	59*	7	-12	1	1
Cc1[nH]n(-c2ccc([N+](=O)[O-])cc2)c(=O)c1C=NCCN1CCN(C(=O)C(C)C)CC1	27*	18	1	-8	1	2
CC(C)OCCCNC(=O)CCC(=O)NNc1nc2ccccc2c2nc(-c3ccccc3)nn12	-13	66*	13	19	1	1
CC(C)(C)c1ccc(OCc2ccc(C(=O)NCc3cccnc3)o2)cc1	37*	8	-7	20	2	3
O=C(Nc1ccccc1Cl)N1CCCN(c2nc(-c3ccccc3)ns2)CC1	1	74*	-19	15	3	3
COc1ccccc1Cn1[nH]nnc1=S	-9	0	-12	-4	2	1
